Results: paper PMC5498144 (BMB Reports, 2017)

Legend:
PTPN2 [1] = target: T1, PTPN2 (Homo sapiens, UniProt P17706); assay: DARTS assay; type: binding; conditions: 1 μM pretreatment 20 min, then trypsin on ice; PTPN2/trypsin 100:1
T1 sequence (P17706 1-415): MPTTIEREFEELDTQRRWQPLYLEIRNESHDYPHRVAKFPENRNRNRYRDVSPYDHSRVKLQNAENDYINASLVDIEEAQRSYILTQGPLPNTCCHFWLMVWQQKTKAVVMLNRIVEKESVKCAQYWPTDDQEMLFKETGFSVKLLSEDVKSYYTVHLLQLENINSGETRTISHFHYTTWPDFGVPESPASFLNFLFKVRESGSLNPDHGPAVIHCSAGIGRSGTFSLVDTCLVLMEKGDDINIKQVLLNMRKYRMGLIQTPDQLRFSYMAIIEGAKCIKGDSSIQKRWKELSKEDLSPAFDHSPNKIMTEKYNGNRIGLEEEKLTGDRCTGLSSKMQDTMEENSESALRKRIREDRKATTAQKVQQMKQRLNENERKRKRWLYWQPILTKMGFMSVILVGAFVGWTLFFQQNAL

HEK 293 cells = assay: Cell viability assay; type: cell-based, human; conditions: 6 h, up to 1.5 μM (tested 1, 1.5, 2, 3 μM)
Method in brief: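 HEK 293 cells grown in DMEM with 10% FBS and 1% penicillin/streptomycin under 5% CO2. Seeded at 1.5 × 10^6 cells/well and left overnight, then exposed to test compound (1, 1.5, 2, 3 μM) for 6 h. Water-soluble tetrazolium reagent added for 1 h at 37°C; absorbance read at 450 nm against a 650 nm reference. Mean ± SEM of three independent experiments; Student's t-test versus untreated.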

DUSP18 = target: T2, DUSP18 (Homo sapiens, UniProt Q8NEJ0); assay: In vitro phosphatase assay with OMFP as substrate; type: biochemical
T2 sequence (Q8NEJ0 1-188): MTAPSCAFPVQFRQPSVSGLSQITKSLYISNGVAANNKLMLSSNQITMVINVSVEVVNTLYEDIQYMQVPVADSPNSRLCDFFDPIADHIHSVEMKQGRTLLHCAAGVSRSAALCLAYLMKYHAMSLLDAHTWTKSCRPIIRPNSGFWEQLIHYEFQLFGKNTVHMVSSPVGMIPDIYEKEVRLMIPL
Method in brief: (§1)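 His-tagged human PTPs expressed in E. coli BL21(DE3)-RIL (1 mM IPTG, 37°C, 3 h) and Ni-NTA purified. 100 nM enzyme in 30 mM Tris-HCl pH 7.0, 75 mM NaCl, 1 mM EDTA, 0.4 mM DTT, 0.132% BSA, 1% DMSO final. Test compound (water-dissolved; 0, 5, 10 μM) present; started with 100 μM OMFP; 30 min at 37°C. Fluorescence ex 495/em 535 nm; triplicates; IC50 by curve fitting.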

SSH3 = target: T3, SSH3 (Homo sapiens, UniProt Q8TE77); assay: In vitro phosphatase assay with OMFP as substrate; type: biochemical
T3 sequence (Q8TE77 1-659): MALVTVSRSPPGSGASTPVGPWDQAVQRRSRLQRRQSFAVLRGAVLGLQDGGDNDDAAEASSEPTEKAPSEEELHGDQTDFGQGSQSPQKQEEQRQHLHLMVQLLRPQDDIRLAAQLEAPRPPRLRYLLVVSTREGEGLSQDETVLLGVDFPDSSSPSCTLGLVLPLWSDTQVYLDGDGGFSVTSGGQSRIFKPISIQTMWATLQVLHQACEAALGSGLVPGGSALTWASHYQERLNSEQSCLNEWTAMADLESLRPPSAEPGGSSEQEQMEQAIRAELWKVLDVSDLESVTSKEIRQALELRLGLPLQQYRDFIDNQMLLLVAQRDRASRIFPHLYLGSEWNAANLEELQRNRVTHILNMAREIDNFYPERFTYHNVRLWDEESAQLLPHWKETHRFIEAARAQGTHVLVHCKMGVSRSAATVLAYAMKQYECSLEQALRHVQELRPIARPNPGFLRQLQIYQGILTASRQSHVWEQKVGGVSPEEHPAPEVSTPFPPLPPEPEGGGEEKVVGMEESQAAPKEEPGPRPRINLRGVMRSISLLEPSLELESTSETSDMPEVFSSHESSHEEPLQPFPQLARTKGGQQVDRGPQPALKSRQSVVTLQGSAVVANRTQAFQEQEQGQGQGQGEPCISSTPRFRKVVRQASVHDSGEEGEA
Method in brief: as §1

CD45 = target: T4, CD45 (Homo sapiens, UniProt P08575); assay: In vitro phosphatase assay with OMFP as substrate; type: biochemical
T4 sequence (P08575 653-912 limits assumed): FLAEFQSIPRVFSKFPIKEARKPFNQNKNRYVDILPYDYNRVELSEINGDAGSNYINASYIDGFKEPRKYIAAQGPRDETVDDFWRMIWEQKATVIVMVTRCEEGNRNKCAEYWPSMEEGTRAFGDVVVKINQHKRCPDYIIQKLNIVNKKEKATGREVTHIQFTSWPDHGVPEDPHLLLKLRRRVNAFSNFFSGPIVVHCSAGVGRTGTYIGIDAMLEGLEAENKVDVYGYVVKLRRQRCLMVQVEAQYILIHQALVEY
Method in brief: as §1

DUSP3 = DUSP3 (Homo sapiens, UniProt P51452); assay: In vitro phosphatase assay with OMFP as substrate; type: biochemical
Method in brief: as §1

PTPN2 [2] = target: T1, PTPN2; assay: Kinetic analysis; type: biochemical
[3] = system: PTPN2-mediated dephosphorylation of STAT3 at Tyr-705; type: cell-based, human; conditions: HEK 293 cells with FLAG-PTPN2, 1.5 μM 6 h, then IL-6 10 ng/ml 30 min
Method in brief: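 HEK 293 cells transfected with FLAG-PTPN2 wild type or catalytically dead C216S plasmid using polyethylenimine. After 42 h, treated with test compound (1.5 μM) for 6 h, then IL-6 (10 ng/ml) for 30 min. Cells lysed in PTP lysis buffer. Immunoblots probed for phospho-STAT3 Tyr-705 and total STAT3, detected by ECL and quantified by densitometry relative to the IL-6-stimulated group.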

PTEN = PTEN (Homo sapiens, UniProt P60484); assay: In vitro phosphatase assay with OMFP as substrate; type: biochemical
Method in brief: as §1

Cdc25B = target: T5, Cdc25B (Homo sapiens, UniProt P30305); assay: In vitro phosphatase assay with OMFP as substrate; type: biochemical
T5 sequence (P30305 1-580): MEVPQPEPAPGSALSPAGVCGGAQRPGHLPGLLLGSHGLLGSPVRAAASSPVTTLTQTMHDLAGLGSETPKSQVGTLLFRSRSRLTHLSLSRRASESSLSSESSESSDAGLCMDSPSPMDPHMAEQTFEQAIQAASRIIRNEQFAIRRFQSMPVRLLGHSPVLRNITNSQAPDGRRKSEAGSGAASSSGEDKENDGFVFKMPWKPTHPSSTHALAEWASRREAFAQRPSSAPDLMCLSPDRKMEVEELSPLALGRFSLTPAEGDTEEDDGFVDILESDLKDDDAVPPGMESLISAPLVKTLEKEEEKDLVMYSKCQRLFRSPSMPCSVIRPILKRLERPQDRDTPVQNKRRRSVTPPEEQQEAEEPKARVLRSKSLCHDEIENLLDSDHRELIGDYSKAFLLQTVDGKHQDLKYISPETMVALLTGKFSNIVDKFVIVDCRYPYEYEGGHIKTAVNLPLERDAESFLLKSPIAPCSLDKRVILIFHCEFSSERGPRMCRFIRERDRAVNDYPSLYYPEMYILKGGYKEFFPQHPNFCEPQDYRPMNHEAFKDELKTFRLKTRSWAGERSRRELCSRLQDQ
Method in brief: as §1

DUSP8 = target: T6, DUSP8 (Homo sapiens, UniProt Q13202); assay: In vitro phosphatase assay with OMFP as substrate; type: biochemical
T6 sequence (Q13202 1-625): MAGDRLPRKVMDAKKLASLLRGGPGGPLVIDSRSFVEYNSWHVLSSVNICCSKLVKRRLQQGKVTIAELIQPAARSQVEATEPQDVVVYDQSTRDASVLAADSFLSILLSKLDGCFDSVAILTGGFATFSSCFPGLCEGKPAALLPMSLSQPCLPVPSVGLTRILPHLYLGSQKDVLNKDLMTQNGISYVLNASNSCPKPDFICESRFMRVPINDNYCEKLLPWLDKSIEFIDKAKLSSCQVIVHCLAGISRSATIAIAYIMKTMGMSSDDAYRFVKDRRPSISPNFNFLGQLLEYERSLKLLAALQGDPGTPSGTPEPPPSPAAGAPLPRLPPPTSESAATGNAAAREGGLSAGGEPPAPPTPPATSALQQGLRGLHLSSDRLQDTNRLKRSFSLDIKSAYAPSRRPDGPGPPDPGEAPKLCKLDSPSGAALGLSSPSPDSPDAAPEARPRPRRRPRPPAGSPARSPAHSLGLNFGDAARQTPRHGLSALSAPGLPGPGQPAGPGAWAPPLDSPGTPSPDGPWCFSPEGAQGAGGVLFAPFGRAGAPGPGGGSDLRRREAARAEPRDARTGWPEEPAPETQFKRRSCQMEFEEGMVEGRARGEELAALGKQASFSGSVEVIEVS
Method in brief: as §1

DUSP23 = target: T7, DUSP23 (Homo sapiens, UniProt Q9BVJ7); assay: In vitro phosphatase assay with OMFP as substrate; type: biochemical
T7 sequence (Q9BVJ7 1-150): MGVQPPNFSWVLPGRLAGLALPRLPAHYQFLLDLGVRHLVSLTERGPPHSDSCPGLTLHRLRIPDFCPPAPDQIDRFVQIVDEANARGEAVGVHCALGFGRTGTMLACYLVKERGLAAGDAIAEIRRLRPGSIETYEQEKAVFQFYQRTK
Method in brief: as §1

Laforin = target: T8, Laforin (Homo sapiens, UniProt O95278); assay: In vitro phosphatase assay with OMFP as substrate; type: biochemical
T8 sequence (O95278 1-331): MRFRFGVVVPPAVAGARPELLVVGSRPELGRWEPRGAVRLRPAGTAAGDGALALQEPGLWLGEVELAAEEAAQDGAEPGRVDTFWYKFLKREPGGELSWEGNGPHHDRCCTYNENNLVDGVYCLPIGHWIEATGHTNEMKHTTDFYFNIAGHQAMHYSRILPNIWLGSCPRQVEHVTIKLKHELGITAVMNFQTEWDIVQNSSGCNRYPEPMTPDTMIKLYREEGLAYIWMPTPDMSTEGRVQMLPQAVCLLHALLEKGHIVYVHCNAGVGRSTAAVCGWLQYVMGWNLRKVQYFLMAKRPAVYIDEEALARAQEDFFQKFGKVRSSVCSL
Method in brief: as §1

PTEN, sequence (P60484 whole entry, species assumed): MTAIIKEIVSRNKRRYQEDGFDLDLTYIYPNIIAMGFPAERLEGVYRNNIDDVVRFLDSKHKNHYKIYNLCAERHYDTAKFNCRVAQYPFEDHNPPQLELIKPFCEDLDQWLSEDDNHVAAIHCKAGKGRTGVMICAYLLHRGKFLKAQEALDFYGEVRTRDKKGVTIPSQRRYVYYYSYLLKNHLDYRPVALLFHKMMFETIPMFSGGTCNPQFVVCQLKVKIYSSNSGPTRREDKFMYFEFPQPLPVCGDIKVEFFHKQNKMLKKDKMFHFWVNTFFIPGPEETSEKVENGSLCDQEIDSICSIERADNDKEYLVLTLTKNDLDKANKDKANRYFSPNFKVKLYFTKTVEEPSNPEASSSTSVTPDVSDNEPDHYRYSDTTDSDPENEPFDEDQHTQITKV
DUSP3, sequence (P51452 whole entry, species assumed): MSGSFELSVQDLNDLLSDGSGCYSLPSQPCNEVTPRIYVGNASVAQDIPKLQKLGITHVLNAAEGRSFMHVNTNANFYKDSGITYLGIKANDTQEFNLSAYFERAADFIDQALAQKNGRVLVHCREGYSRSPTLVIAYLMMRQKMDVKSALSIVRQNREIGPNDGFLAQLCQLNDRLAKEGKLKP

Structure (SMILES)	Proteolysis of PTPN2 by trypsin (DARTS) (PTPN2 [1])	Cytotoxic effects (cell viability) (HEK 293 cells)	IC50 (DUSP18)	IC50 (SSH3)	IC50 (CD45)	IC50 (DUSP3)	Ki (PTPN2 [2])	PTPN2-mediated dephosphorylation of STAT3 at Tyr-705 [3]	IC50 (PTEN)	IC50 (Cdc25B)	IC50 (DUSP8)	IC50 (DUSP23)	IC50 (Laforin)
O=S(=O)(F)Cc1ccccc1 [PMSF, phenylmethylsulfonyl fluoride]	decreased												
CC(C)(C)C(=O)Nc1ccc2c(c1)C(=O)C(=O)c1ccccc1-2 [PTP inhibitor XIX, N-[9, 10-dioxo-9, 10-dihydro-phenanthren-2-yl]-2,2-dimethyl-propionamide]		no apparent cytotoxic effects	> 50 µM	> 50 µM	0.86 ± 0.03 µM	> 50 µM	0.76 ± 0.08 µM	inhibited	1.78 ± 0.34 µM	> 50 µM	> 50 µM	> 50 µM	> 100 µM
